3 molecules from paper PMC4348351 (Pest management science, 2014) can be followed below.

The structures appear in SMILES notation.

Assay [1] concerns Musca domestica AChE (MdAChE). The format is biochemical. The following applies: for SR MdAChE: SR = IC50 of agricultural insect AChE/IC50 of An.gAChE.
Assay [2] concerns Anopheles albimanus AChE (An.aAChE). The assay is described as follows: AChE inhibition, Ellman assay, An.aAChE. Type of assay: biochemical. Conditions: SR = IC50 of mosquito AChE/IC50 of An. gambiae. For orientation: In Ellman's method for cholinesterases, released thiocholine reacts with DTNB.
Assay [3] concerns the target Drosophila melanogaster AChE (DmAChE) (Drosophila melanogaster, UniProt P07140). As to the kind of experiment: AChE inhibition, Ellman assay, DmAChE. Type of assay: biochemical. Conditions: for SR DmAChE: SR = IC50 of agricultural insect AChE/IC50 of An.gAChE.
Assay [4] has as its system Culex quinquefasciatus AChE (CqAChE). The assay is described as follows: AChE inhibition, Ellman assay, CqAChE. Type of assay: biochemical. The following applies: SR = IC50 of mosquito AChE/IC50 of An. gambiae.
Assay [5] concerns Anopheles quadrimaculatus AChE (An.qAChE). The assay is described as follows: AChE inhibition, Ellman assay, An.qAChE. Type of assay: biochemical. Conditions: SR = IC50 of mosquito AChE/IC50 of An. gambiae.
In assay [6] the target is Aedes aegypti AChE (Ae.aAChE) (Aedes aegypti, UniProt Q6A2E2). The assay is described as follows: AChE inhibition, Ellman assay, Ae.aAChE. Type of assay: biochemical. The following applies: SR = IC50 of mosquito AChE/IC50 of An. gambiae.
For assay [7], the system named is Plutella xylostella AChE (PxAChE). The assay is described as follows: AChE inhibition, Ellman assay, PxAChE. Type of assay: biochemical. Conditions: for SR PxAChE: SR = IC50 of agricultural insect AChE/IC50 of An.gAChE.
Assay [8] has as its system Ostrinia nubilalis AChE (OnAChE). As to the kind of experiment: AChE inhibition, Ellman assay, OnAChE. The following applies: for SR OnAChE: SR = IC50 of agricultural insect AChE/IC50 of An.gAChE. Type of assay: biochemical.
The test system of the next assay is An. gambiae. The assay is described as follows: Topical toxicity bioassay, An. gambiae. Type of assay: in vivo, Anopheles gambiae. The following applies: adult females, 24 hour mortality. A digest of the protocol:
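Anopheline adults, chilled on ice for 1 min, received 200 nL of test compound in 95% ethanol on the abdomen via handheld microapplicator. Five doses × ten insects, three repeats, plus an ethanol-only control. Sugar water was freely available under netting.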

The test system of a further assay is Ae. aegypti. As to the kind of experiment: Topical toxicity bioassay, Ae. aegypti. The following applies: adult females, 24 hour mortality. Type of assay: in vivo, Aedes aegypti. The essentials: (§1)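 Adult mosquitoes were chilled on ice for 3 min, then 200 nL of test compound in 95% ethanol was applied to the abdomen by handheld microapplicator. Five doses, ten insects each, repeated three times, with an ethanol-only negative control. Insects were held under netting with free access to sugar water.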

Assay [9] concerns Aedes albopictus AChE (Ae.bAChE). As to the kind of experiment: AChE inhibition, Ellman assay, Ae.bAChE. Type of assay: biochemical. Conditions: SR = IC50 of mosquito AChE/IC50 of An. gambiae.
Assay [10] deals with Apis mellifera AChE (Ap.mAChE). The assay is described as follows: AChE inhibition, Ellman assay, Ap.mAChE. Type of assay: biochemical. The following applies: for SR Ap.mAChE: SR = IC50 of agricultural insect AChE/IC50 of An.gAChE.
A further assay has as its system O. nubilalis. As to the kind of experiment: Topical toxicity bioassay, O. nubilalis. The following applies: for SR (toxicity): Selectivity Ratio = O. nubilalis LD50/An. gambiae LD50; for LD50 (95% CI) O. nubilalis: topical, L2 larvae, 24 hour mortality. The format is in vivo, Ostrinia nubilalis. The essentials:
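Lepidopteran larvae were ice-chilled for 3 min before 1 μL of test compound in 95% ethanol was applied to the abdomen with a handheld microapplicator. Five doses, ten larvae per dose, done three times, with an ethanol-only negative control. Food substrate was provided in netted containers.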

Assay [11] concerns Diaphorina citri AChE (DcAChE). As to the kind of experiment: AChE inhibition, Ellman assay, DcAChE. Type of assay: biochemical. The following applies: SR = IC50 of agricultural insect AChE/IC50 of An.gAChE.
A further assay concerns Cu. quinquefasciatus. The assay is described as follows: Topical toxicity bioassay, Cu. quinquefasciatus. The format is in vivo, Culex quinquefasciatus. The following applies: adult females, 24 hour mortality. The essentials: as §1
In assay [12] the test system is mosquito acetylcholinesterases. As to the kind of experiment: AChE inhibition, statements across mosquito species. Type of assay: biochemical.

With `CNC(=O)Oc1cccc2c1OC(C)(C)O2` [Bendiocarb, bendiocarb], the “fold more potent than propoxur, MdAChE” value in assay [1] (IC50 ratio versus propoxur) is 2.6 fold. In assay [1], the “SR MdAChE” value is 0.3. The “SR An.aAChE” value in [2] came out at 1.0. Further, the “fold more potent than propoxur, DmAChE” value in assay [3] (IC50 ratio versus propoxur) was 3.9 fold. Also, the “SR DmAChE” value in assay [3] worked out at 0.2. Also, in assay [4], the “SR CqAChE” value is reported as 1.2. Moreover, the “SR An.qAChE” value in [5] was 0.8. Further, in assay [6], the “SR Ae.aAChE” value worked out at 0.7. In addition, the “fold more potent than 1, PxAChE” value in [7] (IC50 ratio versus 1) was 3 fold. Also, the “fold more potent than 5, PxAChE” value in [7] (IC50 ratio, 100 μM value used for 5) was found to be 461 fold. Also, the “SR PxAChE” value in [7] is 1.3; in [7] (listed as bendiocarb), not above 7. Besides, the “fold more potent than 1, OnAChE” value in assay [8] (IC50 ratio versus 1) was found to be 8 fold. Besides, in assay [8] (IC50 ratio versus 5), the “fold more potent than 5, OnAChE” value came to 243 fold. The “SR OnAChE” value in assay [8] came out at 2. For the same molecule, the “LD50 (95% CI) An. gambiae” value with An. gambiae is recorded as 2 (1–4) aA ng/mg. Moreover, in the assay with Ae. aegypti, the “LD50 (95% CI) Ae. aegypti” value is 1 (0.5–3) aA ng/mg. Also, the “SR Ae.bAChE” value in [9] was 0.8. For the same molecule, in assay [10] (IC50 ratio versus propoxur), the “fold difference in IC50 versus propoxur, Ap.mAChE” value is 19 fold. In addition, the “SR Ap.mAChE” value in assay [10] was determined as 0.3. In addition, the “fold more toxic than 1, O. nubilalis” value in the assay on O. nubilalis (LD50 ratio versus 1) amounted to 24 fold. For the same molecule, the “SR (toxicity)” value with O. nubilalis turned out to be 2. The results for the “LD50 (95% CI) O. nubilalis” value in the assay on O. nubilalis and in the assay with O. nubilalis (listed as bendiocarb) were 4 (2–6) aB ng/mg and 4 ng/mg, respectively. Further, the “SR DcAChE” value in assay [11] is given as 0.5. In the assay with Cu. quinquefasciatus, the “LD50 (95% CI) Cu. quinquefasciatus” value is reported as 2 (1–4) aB ng/mg.
Consider `CNC(=O)Oc1cccc2c1OC(C)(C)C2` [Carbofuran, carbofuran], for which the “SR An.aAChE” value in [2] was determined as 1.2. The “fold more active than bendiocarb, within each mosquito species” value in [12] (IC50 ratio versus bendiocarb) is listed as “about 3 fold”. Further, the “fold more potent than propoxur, within each mosquito species” value in [12] (IC50 ratio versus propoxur) is recorded as “approximately 10 fold”. Also, in [4], the “SR CqAChE” value stood at 2.3. The “SR An.qAChE” value in [5] came to 0.9. For the same molecule, the “SR Ae.aAChE” value in assay [6] was 0.9. Further, the “SR Ae.bAChE” value in assay [9] turned out to be 1.0.
As to `CNC(=O)Oc1ccccc1OC(C)C` [Propoxur], the “SR MdAChE” value in assay [1] was found to be 0.3. Further, the “SR An.aAChE” value in assay [2] is on record as 1.1. Moreover, the “SR DmAChE” value in assay [3] came out at 0.2. In addition, the “SR CqAChE” value in assay [4] was 1.1. In addition, the “SR An.qAChE” value in assay [5] is on record as 1.0. For the same molecule, in [6], the “SR Ae.aAChE” value is 0.8. Further, the “SR PxAChE” value in [7] is 7.5. Besides, in assay [7] (listed as propoxur), the “SR PxAChE” value was 7. The “SR OnAChE” value in assay [8] stood at 15. Moreover, in the assay with An. gambiae, the “LD50 (95% CI) An. gambiae” value is recorded as 3 (2–4) aA ng/mg. Further, in the assay with Ae. aegypti, the “LD50 (95% CI) Ae. aegypti” value is recorded as 3 (1–4) aA ng/mg. Further, in assay [9], the “SR Ae.bAChE” value is 0.8. Moreover, the “SR Ap.mAChE” value in [10] is given as 2. In the assay on O. nubilalis, the “SR (toxicity)” value was determined as 14 and the “LD50 (95% CI) O. nubilalis” value was 42 (34–49) cA ng/mg. The “SR DcAChE” value in [11] came to 2. For the same molecule, in the assay on Cu. quinquefasciatus, the “LD50 (95% CI) Cu. quinquefasciatus” value is given as 8 (5–11) bA ng/mg.
